Source: PubChem (several laboratories)
The entries come from a sample that favours hits as a whole.
ABCB6 inh 2 – blocks the human ABCB6 transporter | K562-ABCB6 porphyrin accumulation, flow cytometry, 1 h; active compounds read low | fluorescence ratio to DMSO, % at 10 µM | hit rate 0.19% among 360,000;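 active means fluorescence ratio to DMSO below 75%, the collection mean minus 3 SD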;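 further: signal is porphyrin accumulated inside mitochondria; lower ratio means ABCB6 inhibition with less porphyrin fluorescence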
Target sequence (Q9NP58 whole entry, looked up): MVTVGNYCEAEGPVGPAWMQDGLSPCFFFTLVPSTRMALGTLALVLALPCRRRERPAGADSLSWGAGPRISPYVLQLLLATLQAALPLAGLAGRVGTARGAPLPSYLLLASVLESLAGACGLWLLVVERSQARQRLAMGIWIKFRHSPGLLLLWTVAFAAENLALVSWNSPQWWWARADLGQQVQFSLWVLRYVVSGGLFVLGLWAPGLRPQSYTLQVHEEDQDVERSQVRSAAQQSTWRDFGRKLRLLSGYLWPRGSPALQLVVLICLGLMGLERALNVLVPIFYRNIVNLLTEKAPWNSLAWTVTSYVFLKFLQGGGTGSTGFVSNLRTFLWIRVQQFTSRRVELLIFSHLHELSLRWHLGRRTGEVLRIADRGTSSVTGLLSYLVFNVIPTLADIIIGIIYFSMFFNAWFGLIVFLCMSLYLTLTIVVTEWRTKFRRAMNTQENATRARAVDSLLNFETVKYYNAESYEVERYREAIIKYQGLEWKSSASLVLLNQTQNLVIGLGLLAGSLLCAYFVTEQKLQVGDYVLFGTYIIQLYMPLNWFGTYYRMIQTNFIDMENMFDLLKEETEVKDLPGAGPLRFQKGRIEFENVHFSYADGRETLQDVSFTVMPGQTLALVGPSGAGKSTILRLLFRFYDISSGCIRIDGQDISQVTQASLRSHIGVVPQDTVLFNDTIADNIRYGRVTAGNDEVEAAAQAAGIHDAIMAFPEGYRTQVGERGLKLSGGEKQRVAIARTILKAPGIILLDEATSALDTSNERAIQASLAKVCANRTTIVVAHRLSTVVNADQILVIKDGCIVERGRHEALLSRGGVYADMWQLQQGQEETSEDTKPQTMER
Myeloid diff MLP – myeloid differentiation induction; calls only at 10 µM; hit rate 1% among 360,000; ER-HoxA9 myeloid progenitors, lysozyme-GFP differentiation, flow cytometry;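 active means normalized GFP-positive differentiation at or above the plate's own cutoff, the solvent-only control mean plus 3 SD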;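 further: cells exposed to compound for four days before flow analysis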
XiGFP reactiv – activators of X-chromosome reactivation in mouse fibroblasts | XiGFP mouse fibroblasts, % GFP-positive cells imaging, 3 d; cells co-treated with 5-aza-dC sensitizer; scaled so ellipticine positive control = 100% | activation, % at 7.58 µM | hit rate 0.055% among 360,000 | AID 743238;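 active means mean normalized replicate activation at least 10% and every replicate at or above 10%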
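assay system = SV40-immortalized XiGFP fibroblast cells, line 68-5-11 | buffer or medium = DMEM plus 5-aza-dC sensitizer | doses = single-point pinned compound dosing | times = 3-day compound exposure, then 15 min fixation at room temperature | benchmarks = positive control ellipticine, 6 µM final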
Myeloid diff CP1 – compounds promoting myeloid differentiation | ER-HoxA9 myeloid progenitors, GFP/Mac1 double-positive flow | shares compounds with Myeloid diff MLP | calls only | hit rate 2% among 2,300;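 active means share of green or green-and-red cells above 9 and 9% in run 1 or 4 and 3% in run 2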
GFP autofluor – compound fluorescence in myeloid differentiation counter-screen. fluorescence response, % (test concentration not listed). hit rate 7.4% among 2,300. ER-HoxA9 myeloid progenitors, no estrogen, GFP autofluorescence flow cytometry; vehicle wells 0%, positive control 100%. shares compounds with Myeloid diff MLP. AID 651707;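 active means over 5% cells positive for green fluorescent reporter, or over 2% positive for both it and APC stain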
Calls only; i = inactive; nt = no result given; + = active, no number.

SMILES | ABCB6 inh 2 | Myeloid diff MLP | XiGFP reactiv | Myeloid diff CP1 | GFP autofluor
CC(=O)Oc1ccc(Cn2cnc3cc4ccccc4cc32)cc1 | i | i | nt | i | i
CO[C@@H]1CN(C)C(=O)c2ccc(NC(=O)C3CCOCC3)cc2OC[C@H](C)N(C(C)=O)C[C@H]1C | nt | nt | i | nt | nt
O=C(NCC1CCCO1)C(c1ccc(F)cc1)N(C(=O)Cn1nnc(-c2ccc(F)cc2)n1)c1cccc(O)c1 (stereo not given) | i | i | i | i | i
O=c1ccc(S(=O)(=O)N2CCCC2)c[nH]1 | i | i | i | nt | nt
C[C@H]1CCCCO[C@@H](CN(C)S(=O)(=O)c2cn(C)cn2)[C@@H](C)CN([C@@H](C)CO)C(=O)c2cc(NC(=O)Nc3ccc(C(F)(F)F)cc3)ccc2O1 | nt | nt | i | nt | nt
COc1cccc(N=C(N)N=C(N)N)c1 | i | + | i | i | i
OCC[C@@H]1C[C@@H](O)[C@H](O)[C@]2(OCCCc3ccccc32)O1 | i | i | i | nt | nt
COc1ccccc1NC(=O)N1CCN(c2ccccc2F)CC1 | i | i | nt | i | i
COc1ccc(C#Cc2ccc3c(c2)[C@@H]2[C@@H](CCN2C(C)=O)[C@H](CO)N3C)cc1 | nt | nt | i | nt | nt
COCCCNC(=O)c1ccc(Cn2c(=O)c3ccccc3n(Cc3ccccc3C#N)c2=O)cc1 | i | + | nt | i | i
CC(C)OC(=O)N(C)C[C@@H]1OCc2cn(nn2)CCCC(=O)N([C@@H](C)CO)C[C@@H]1C | nt | nt | i | nt | nt
C[C@@H]1CN([C@H](C)CO)S(=O)(=O)c2ccc(Br)cc2O[C@H]1CN(C)C(=O)Nc1cccc(F)c1 | i | i | i | i | i
Cc1ccc(Cl)cc1N1CCN(Cc2nc3c(c(=O)[nH]c(=O)n3C)n2CCc2ccccc2)CC1 | i | i | nt | i | i
C=CCN1C(=O)/C(=C2/Sc3ccccc3N2CC)SC1=S | i | i | i | nt | nt
COc1cc(NC(=O)c2cc3nc(C4CC4)cc(C(F)(F)F)n3n2)c(OC)cc1Cl | i | i | nt | i | i
CCOC(=O)C1CCN(Cc2cc(C(C)C)c(O)c(C(C)C)c2)CC1 | i | + | i | i | i
COC(=O)c1cc(NS(=O)(=O)c2ccc(C)c3ccccc23)ccc1N1CCOCC1 | i | i | i | i | i
CC(C)N(C(=O)CN(C#N)c1nc(N(C)C)nc(N(C)C)n1)c1ccccc1 | i | i | nt | i | i
O=c1c(C(c2ccc(Br)cc2)c2c(O)nc3n(c2=O)CCCS3)c(O)nc2n1CCCS2 | i | i | i | nt | nt
CN(C)S(=O)(=O)Oc1ccsc1C(=O)Nc1ccccc1Cl | i | i | nt | nt | nt
CC(C)C#Cc1cnc2c(c1)C(=O)N([C@H](C)CO)C[C@@H](C)[C@H](CN(C)C(=O)c1cccnc1)O2 | nt | nt | i | nt | nt
Cc1ccc(C(=O)OCCc2c(C)[nH]n(-c3ccccc3)c2=O)cc1 | i | i | nt | i | i
Cc1cc(S(=O)(=O)N2CCCCC2CCNC(=O)C(=O)NC2CC2)ccc1F (stereo not given) | i | i | i | nt | nt
CC(=O)Nc1sc(C)c(C)c1C(=O)OCC(=O)Nc1ccc(S(N)(=O)=O)cc1 | i | + | i | i | i
CCCn1nnc(NC(=O)c2cc(Br)ccc2OC)n1 | i | i | nt | i | i
SMILES | ABCB6 inh 2 | Myeloid diff MLP | XiGFP reactiv | Myeloid diff CP1 | GFP autofluor
CS(=O)(=O)N1Cc2cc(C(=O)NCC3CCCCC3)nc(-c3cccc(-c4cccnc4)c3)c2[C@@H]1CCO | nt | nt | i | nt | nt
COc1ccc(NC(=O)N(C)[C@H]2C[C@H]3c4[nH]c5ccc(-c6ccc7c(c6)OCO7)cc5c4CCN3C[C@H]2[C@H](C)O)cc1 | i | i | i | i | i
Cc1ccc(S(=O)(=O)N[C@H]2CC[C@H](CC(=O)NCCc3ccncc3)O[C@@H]2CO)cc1 | nt | nt | i | nt | nt
CCCNC(=O)N1CC2(CN(C(=O)C3CCOCC3)C2)c2c([nH]c3cc(OC)ccc23)[C@@H]1CO | nt | nt | i | nt | nt
CSc1nnc(CNS(=O)(=O)c2ccc(Br)cc2)n1C | i | i | i | nt | nt
CC(C)(C)[S@](=O)N1Cc2cc(C(=O)O)nc(-c3cccc(-c4cccc(F)c4)c3)c2[C@@H]1CCO | nt | nt | i | nt | nt
CN1CCN(C(=O)C[C@H]2C[C@@H]3c4cc(NC(=O)Cc5ccncc5)ccc4O[C@@H]3[C@@H](CO)O2)CC1 | nt | nt | i | nt | nt
O=C(C[C@H]1CC[C@@H](NC(=O)c2cccc(F)c2)[C@H](CO)O1)NCCN1CCCC1 | nt | nt | i | nt | nt
COC(=O)/C=C1/S/C(=N/NC(=O)c2ccc(OC)cc2)NC1=O | i | i | i | nt | nt
COc1cc(C(=O)N=c2sc3c(C)ccc(OC)c3n2C)cc(OC)c1OC | i | i | i | nt | nt
COc1ccc(OC)c(NC(=O)CS(=O)(=O)Cc2ccccc2)c1 | i | i | i | nt | nt
O=C(CN1C(=O)NC2(CCc3ccccc3C2)C1=O)NCc1ccco1 (stereo not given) | i | i | i | i | i
CC/C(=N\Nc1ccc([N+](=O)[O-])cc1)c1ccccc1 | i | i | nt | nt | nt
COc1ccccc1-c1cc(C(=O)NC2CCN(C)CC2)c2ccc(Cl)c(C)c2n1 | i | + | i | i | i
CC(=O)N1CCc2cc(S(=O)(=O)NCCC(=O)Nc3ccc4c(c3)OCCO4)ccc21 | i | i | nt | i | i
CCn1c(=NC(=O)CS(=O)(=O)c2ccc(C)cc2)sc2cccc(OC)c21 | i | i | i | i | i
O=C(/C=C/c1ccccc1Cl)Nc1cccnc1 | i | i | i | nt | nt
CO[C@@H]1CN(C)C(=O)c2ccc(NC(=O)Nc3ccccc3)cc2OC[C@H](C)N(CC2CC2)C[C@@H]1C | nt | nt | i | nt | nt
COc1ccc(CC(=O)NNC(=O)c2ccc(SCc3cc(F)ccc3F)c([N+](=O)[O-])c2)cc1 | i | i | nt | i | i
CC(C)NC(=O)N(C)C[C@@H]1Oc2ncc(C#Cc3ccccc3F)cc2C(=O)N([C@@H](C)CO)C[C@H]1C | nt | nt | i | nt | nt
COc1cccc2sc(=NC(=O)CS(=O)(=O)c3ccc(Cl)cc3)n(C)c12 | i | + | i | i | i
O=C(Cc1ccccc1)N1C[C@@H]2[C@H](c3ccccc31)[C@@H](CO)N2C(=O)c1cccc(F)c1 | nt | nt | i | nt | nt
COc1ccc(NC(=O)Nc2ccc3c(c2)CC(=O)N([C@@H](C)CO)C[C@H](C)[C@@H](CN(C)S(=O)(=O)c2ccc(F)cc2)O3)cc1 | nt | nt | i | nt | nt
COC(=O)CN1C(=O)C2(OCCCO2)c2cc(Br)ccc21 | i | i | nt | i | i
c1ccc2[nH]c(CCCCc3nc4ccccc4[nH]3)nc2c1 | i | i | i | nt | nt
CCOc1ccc(CCNC(=O)c2ccc(C)c(NC3=NC4CS(=O)(=O)CC4S3)c2)cc1 (stereo not given) | i | i | i | nt | nt
CCOC(=O)N1CCC(NC(=O)CCS(=O)(=O)c2ccc3c(c2)CCN3C(C)=O)CC1 | i | i | nt | nt | nt
O=C(Nc1cccc(S(=O)(=O)N2CCCCCC2)c1)C1CCC1 | i | i | i | i | i
